Assay results published in the array DNA melting data of Ke et al. (doi:10.1101/2024.01.08.574731).

How the values were obtained:
[1] = folding enthalpy; higher = less favourable; fluorescence melt of hairpins on a sequencing array, two-state fit; conditions: sodium 0.088 M
Procedure, shortened: (§1)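 Folding enthalpy and melting temperature come from bootstrapped two-state fits to Cy3 fluorescence of library hairpins carrying annealed Cy3 and quencher oligos on a sequenced MiSeq flow cell. Imaging was done in 50 mM Na-HEPES pH 8.0, 25 mM NaCl, stepping by 2.5 °C up to 60 °C, and signals were normalised to pre-quench Cy3 and to control constructs. Results of four replicates were combined by inverse variance, and fitted temperatures were raised by 9.35 °C to match UV melts.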

[2] = melting temperature; fluorescence melt of hairpins on a sequencing array, two-state fit, raised by 9.35 °C to match UV melts; conditions: sodium 0.088 M
Procedure, shortened: as §1

| Sequence | folding enthalpy [1] | Tm [2] |
| --- | --- | --- |
| GGTTGGGGAAACCCAACC (((((((....))))))) | -36.8 kcal/mol | 66.4 °C |
| GGTTGGGGAAACCCAGCC ((.((((....)))).)) | -42.9 kcal/mol | 53.7 °C |
| GGTTGGGGAAACTCAGCC ((.((.(....).)).)) | -30.7 kcal/mol | 36.1 °C |
| GGTTGTCGAAAGACGACC (((.(((....))).))) | -39.9 kcal/mol | 58.8 °C |
| GGTTGTCGAAAGACTACC (((.(((....))).))) | -46 kcal/mol | 52 °C |
| GGTTTACGAAAGTACACC (((.(((....))).))) | -28.3 kcal/mol | 45.2 °C |
| GGTTTCGAAAGAACGACC ((((((....)))..))) | -14.4 kcal/mol | 29.6 °C |
| GGTTTCGAAAGAACTACC ((((((....)))..))) | -10.1 kcal/mol | 29.4 °C |
| GGTTTCGAAAGAAGAACC ((((((....)))..))) | -18.3 kcal/mol | 31.5 °C |
| GGTTTCGAAAGAAGCACC ((((((....)))..))) | -16.5 kcal/mol | 28.6 °C |
| GGTTTCGGAAACGAGACC (((.(((....))).))) | -33.1 kcal/mol | 50 °C |
| GGTTTGAAAAAACC (((((....))))) | -25 kcal/mol | 46.3 °C |
| GGTTTGGGAAACCGAACC ((((.((....)).)))) | -34.2 kcal/mol | 52.3 °C |
| GGTTTGGGAAACTAAGCC ((.((.(....).)).)) | -13.6 kcal/mol | 30.2 °C |
| GGTTTTGCGAAAGCAACC (((..(((....)))))) | -11.9 kcal/mol | 30.2 °C |
| GGTTTTGGAAACGAAACC (((((.(....).))))) | -43.9 kcal/mol | 47.5 °C |
| GTAAAACCGAAAGGTTAC (((..(((....)))))) | -14.9 kcal/mol | 31 °C |
| GTAAAACGAAAGTTATAC (((.(((....))).))) | -14.8 kcal/mol | 31.6 °C |
| GTAAAAGGAAACTTTTGC (.(((((....))))).) | -24.1 kcal/mol | 33.5 °C |
| GTAAACGAAAGTTTCTAC ((((((....)))..))) | -12.3 kcal/mol | 30.2 °C |
| GTAAACGAAAGTTTGTAC ((((((....)))..))) | -15.1 kcal/mol | 27.6 °C |
| GTAAACGAAAGTTTTTAC ((((((....)))..))) | -12 kcal/mol | 24.9 °C |
| GTAAACGGAAACGTTTGC (.(((((....))))).) | -26.1 kcal/mol | 48.5 °C |

| Sequence | folding enthalpy [1] | Tm [2] |
| --- | --- | --- |
| GTAAATCGAAAGATATAC (((.(((....))).))) | -12.1 kcal/mol | 29.7 °C |
| GTAAATGGAAACATTTGC (.(((((....))))).) | -28.9 kcal/mol | 38.6 °C |
| GTAACACGAAAGTGCTAC (((.(((....))).))) | -28.4 kcal/mol | 43.7 °C |
| GTAACACGAAAGTGGTAC (((.(((....))).))) | -41.3 kcal/mol | 55.1 °C |
| GTAACACGAAAGTGTAC (((.(((....)))))) | -14 kcal/mol | 42.8 °C |
| GTAACAGGAAACCGTTAC (((((.(....).))))) | -29.5 kcal/mol | 37.5 °C |
| GTAACAGGAAACTGTCAC ((.((((....)))).)) | -15.5 kcal/mol | 30.7 °C |
| GTAACAGGAAACTGTTGC (.(((((....))))).) | -24.4 kcal/mol | 45.3 °C |
| GTAACCCGAAAGGGATAC (((.(((....))).))) | -23.4 kcal/mol | 48.6 °C |
| GTAACCGAAAGGTGGTAC ((((((....)))..))) | -12.3 kcal/mol | 33.8 °C |
| GTAACCGAAAGGTTCTAC ((((((....)))..))) | -11.3 kcal/mol | 37.7 °C |
| GTAACCGAAAGGTTTTAC ((((((....)))..))) | -8.83 kcal/mol | 29.2 °C |
| GTAACGCGAAAGCGATAC (((.(((....))).))) | -24.1 kcal/mol | 51 °C |
| GTAACGGGAAACCATTAC ((((.((....)).)))) | -11.8 kcal/mol | 28.4 °C |
| GTAACGGGAAACTGTTAC (((((.(....).))))) | -30.4 kcal/mol | 46.3 °C |
| GTAACTCGAAAGAGATAC (((.(((....))).))) | -27.6 kcal/mol | 42 °C |
| GTAACTCGAAAGAGGTAC (((.(((....))).))) | -28.7 kcal/mol | 51.6 °C |
| GTAACTGGAAACAGCTAC (((.(((....))).))) | -30.1 kcal/mol | 34.2 °C |
| GTAAGAGCGAAAGCTTAC (((..(((....)))))) | -14.9 kcal/mol | 33.5 °C |
| GTAAGCACGAAAGTGTAC (((..(((....)))))) | -9.4 kcal/mol | 27.9 °C |
| GTAAGCGAAAGCTATAC ((((((....))).))) | -14.9 kcal/mol | 33.8 °C |
| GTAAGCGAAAGCTGTAC ((((((....))).))) | -15.7 kcal/mol | 43 °C |
| GTAAGCGAAAGCTTTAC ((((((....))).))) | -12.9 kcal/mol | 42 °C |

| Sequence | folding enthalpy [1] | Tm [2] |
| --- | --- | --- |
| GTAAGCGCGAAAGCGTAC (((..(((....)))))) | -9.28 kcal/mol | 28.8 °C |
| GTAAGCGGAAACGCTTAC (((((((....))))))) | -36.1 kcal/mol | 65.2 °C |
| GTAAGCGGAAACGCTTGC (.(((((....))))).) | -22.7 kcal/mol | 54.1 °C |
| GTAAGGACGAAAGTCTAC (((..(((....)))))) | -8.78 kcal/mol | 30.2 °C |
| GTAAGGCGAAAGCCTAC (((.(((....)))))) | -11.4 kcal/mol | 46 °C |
| GTAAGGGCGAAAGCCTAC (((..(((....)))))) | -8.85 kcal/mol | 29.7 °C |
| GTAAGTCGAAAGACATAC (((.(((....))).))) | -21.5 kcal/mol | 38.7 °C |
| GTAATCGAAAGATACTAC ((((((....)))..))) | -18.4 kcal/mol | 31.4 °C |
| GTAATCGAAAGATTAC ((((((....)))))) | -48.2 kcal/mol | 53.3 °C |
| GTAATCGGAAACGATTAC (((((((....))))))) | -42.4 kcal/mol | 56.4 °C |
| GTAATCGGAAACGATTGC (.(((((....))))).) | -25.6 kcal/mol | 48.2 °C |
| GTAATCGGAAACGGTTAC ((((.((....)).)))) | -33.2 kcal/mol | 46.7 °C |
| GTAATCTCGAAAGAGTAC (((..(((....)))))) | -10.9 kcal/mol | 26.7 °C |
| GTAATGGGAAACCACTAC (((.(((....))).))) | -15.9 kcal/mol | 27.6 °C |
| GTAATTCGAAAGAAATAC (((.(((....))).))) | -16.9 kcal/mol | 33 °C |
| GTAATTCGAAAGAATAC (((.(((....)))))) | -15.2 kcal/mol | 32 °C |
| GTAATTGGAAACAGTTAC ((((.((....)).)))) | -21.2 kcal/mol | 35.9 °C |
| GTACAAGGAAACTTGCAC ((.((((....)))).)) | -25.4 kcal/mol | 34.1 °C |
| GTACACCCGAAAGGGTAC (((..(((....)))))) | -9.29 kcal/mol | 33 °C |
| GTACACCGAAAGGTATAC (((.(((....))).))) | -22.3 kcal/mol | 39.1 °C |
| GTACACCGAAAGGTCTAC (((.(((....))).))) | -15.3 kcal/mol | 30.9 °C |
| GTACACGGAAACGTGCAC ((.((((....)))).)) | -17.9 kcal/mol | 46.8 °C |
| GTACAGAAATGTAC (((((....))))) | -20.2 kcal/mol | 40.4 °C |

| Sequence | folding enthalpy [1] | Tm [2] |
| --- | --- | --- |
| GTACAGCGAAAGCTTAC (((.(((....)))))) | -13.1 kcal/mol | 38.1 °C |
| GTACAGGAAACTGTAC ((((((....)))))) | -41.6 kcal/mol | 52.4 °C |
| GTACAGGCGAAAGCCTAC (((..(((....)))))) | -8.61 kcal/mol | 34.9 °C |
| GTACAGGGAAACCTGTAC (((((((....))))))) | -40.3 kcal/mol | 59.4 °C |
| GTACATCGAAAGATCTAC (((.(((....))).))) | -10.2 kcal/mol | 25.1 °C |
| GTACATGGAAACACGTAC ((((.((....)).)))) | -21.9 kcal/mol | 36.2 °C |
| GTACCAGGAAACTGGCAC ((.((((....)))).)) | -21.1 kcal/mol | 42.1 °C |
| GTACCCCGAAAGGGCTAC (((.(((....))).))) | -14 kcal/mol | 35.7 °C |
| GTACCCGAAAGGGACTAC ((((((....)))..))) | -14.3 kcal/mol | 45.8 °C |
| GTACCCGAAAGGGAGTAC ((((((....)))..))) | -15.3 kcal/mol | 39.9 °C |
| GTACCCGAAAGGGATAC ((((((....))).))) | -15.3 kcal/mol | 47 °C |
| GTACCCGGAAACGGGCAC ((.((((....)))).)) | -18.7 kcal/mol | 50 °C |
| GTACCCTCGAAAGAGTAC (((..(((....)))))) | -10.6 kcal/mol | 25.2 °C |
| GTACCGGGAAACCGGTGC (.(((((....))))).) | -19.1 kcal/mol | 57.1 °C |
| GTACCGTCGAAAGACTAC (((..(((....)))))) | -8.88 kcal/mol | 25.7 °C |
| GTACCTGGAAACAGGTGC (.(((((....))))).) | -28.1 kcal/mol | 52.4 °C |
| GTACGACCGAAAGGTTAC (((..(((....)))))) | -8.91 kcal/mol | 19.8 °C |
| GTACGCGAAAGCGAGTAC ((((((....)))..))) | -13.8 kcal/mol | 41.1 °C |
| GTACGCGAAAGCGCATAC ((((((....)))..))) | -5.57 kcal/mol | 22.5 °C |
| GTACGCGGAAACGCACAC ((..(((....)))..)) | -13.8 kcal/mol | 33.1 °C |
| GTACGCGGAAACGCATAC (((.(((....))).))) | -19.6 kcal/mol | 39.9 °C |
| GTACGCGGAAACGTGTAC ((((.((....)).)))) | -28.1 kcal/mol | 54.6 °C |
